Measured values taken from ChEMBL document CHEMBL2440111, “Overcoming doxorubicin-resistance in the NCI/ADR-RES model cancer cell line by novel anthracene-9,10-dione derivatives” (Bioorg Med Chem Lett, 2013).
Calls of active or inactive are those of the source. No cut-off for these calls is given here.

Experiments:
[1] = Antiproliferative activity against human Caov3 cells after 72 hrs by MTT assay; assay type: functional, cell-based; details: Caov-3, 72 h
Method in brief: (§1)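 Cells kept in exponential growth at 37 °C in humidified 5% CO2 with 2 mM L-glutamine, mycoplasma-checked. Compounds were applied over a dose range and viability was read by MTT relative to an untreated control. IC50 is the concentration giving a 50% decrease in viability. Values are mean ± SD of three independent experiments.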

[2] = tested on: MIA PaCa-2; test: Antiproliferative activity against human MIAPaCa2 cells after 72 hrs by MTT assay; assay type: functional, cell-based; details: MIA PaCa-2, 72 h; method in brief: as §1
[3] = tested on: U2OS; test: Antiproliferative activity against human U2OS cells after 72 hrs by MTT assay; assay type: functional, cell-based; method in brief: as §1
[4] = tested on: NCI/ADR-RES; test: Inhibition of colony formation in human NCI/ADR-RES cells at 1 uM after 24 hrs; assay type: functional, cell-based
Method in brief: (§2)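 NCI/ADR-RES cells were seeded at 100 cells/well and left to attach overnight. Serial compound dilutions were applied for 24 h, then washed out. Colonies grew in drug-free medium for 8-10 days and were fixed with 1% glutaraldehyde and stained with 2% crystal violet, 30 min each. Colonies were imaged and counted versus untreated control; values are means of ≥3 independent experiments.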

[5] = tested on: DU-145; test: Antiproliferative activity against human DU145 cells at 20 uM after 72 hrs by MTT assay; assay type: functional; details: DU-145, 72 h
Method in brief: (§3)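 Each cell line in the panel was treated with 20 µM compound, with doxorubicin as reference. Exponentially growing cells were grown at 37 °C in 5% CO2. MTT read-out served as a surrogate of viable cell number, expressed as % inhibition versus an untreated control. Values are mean ± SD of three independent experiments.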

[6] = tested on: LNCaP; test: Antiproliferative activity against human LNCAP cells after 72 hrs by MTT assay; assay type: functional, cell-based; method in brief: as §1
[7] = tested on: LNCaP; test: Increase of cleaved caspase-9 level in human LNCAP cells at 3 uM after 24 hrs by Western blot analysis; assay type: functional, cell-based
Method in brief: (§4)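 LNCaP cells were treated for 24 h, then lysed. Equal protein was run on 12% SDS-PAGE and blotted to PVDF. Membranes were blocked 1 h in 5% skim milk/TBS-0.1% Tween and probed overnight at 4 °C with anti-p53 or anti-caspase-9. A secondary antibody and ECL detection followed, with GAPDH as loading control.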

[8] = tested on: NCI/ADR-RES; test: Cell cycle arrest in human NCI/ADR-RES cells assessed as accumulation at G2/M phase at 10 uM after 24 hrs using propidium iodide staining by flow cytometry (reference value: 35%); assay type: functional
[9] = Antiproliferative activity against human […] cells at 20 uM after 72 hrs by MTT assay; assay type: functional; method in brief: as §3
[10] = tested on: NCI/ADR-RES; test: Antiproliferative activity against human NCI/ADR-RES cells after 72 hrs by MTT assay; assay type: functional, cell-based; method in brief: as §1
[11] = tested on: NCI/ADR-RES; test: Inhibition of colony formation in human NCI/ADR-RES cells after 24 hrs; assay type: functional, cell-based; method in brief: as §2
[12] = tested on: DU-145; test: Antiproliferative activity against human DU145 cells after 72 hrs by MTT assay; assay type: functional, cell-based; details: DU-145, 72 h; method in brief: as §1
[13] = Antiproliferative activity against human […] cells after 72 hrs by MTT assay; assay type: functional, cell-based; method in brief: as §1
[14] = tested on: NCI/ADR-RES; test: Antiproliferative activity against human NCI/ADR-RES cells at 20 uM after 72 hrs by MTT assay in presence of glutathione; assay type: functional
Method in brief: (§5)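 NCI/ADR-RES cells were pretreated for 2 h with 5 mM N-acetylcysteine or glutathione. Compound at 20 µM was then added for 72 h, with doxorubicin as positive control. Percent inhibition was measured by MTT.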

[15] = tested on: NCI/ADR-RES; test: Ratio of doxorubicin IC50 to compound IC50 for human NCI/ADR-RES cells; assay type: functional
[16] = tested on: NCI/ADR-RES; test: Cell cycle arrest in human NCI/ADR-RES cells assessed as accumulation at G0/G1 phase at 10 uM after 24 hrs using propidium iodide staining by flow cytometry (reference value: 51%); assay type: functional
[17] = tested on: MIA PaCa-2; test: Antiproliferative activity against human MIAPaCa2 cells at 20 uM after 72 hrs by MTT assay; assay type: functional; details: MIA PaCa-2, 72 h; method in brief: as §3
[18] = tested on: BXPC-3; test: Antiproliferative activity against human BxPC3 cells at 20 uM after 72 hrs by MTT assay; assay type: functional; details: BXPC-3, 72 h; method in brief: as §3
[19] = tested on: NCI/ADR-RES; test: Antiproliferative activity against human NCI/ADR-RES cells at 20 uM after 72 hrs by MTT assay; assay type: functional; method in brief: as §3
[20] = tested on: OVCAR-8; test: Antiproliferative activity against human OVCAR8 cells at 20 uM after 72 hrs by MTT assay in presence of glutathione; assay type: functional, cell-based
[21] = tested on: NCI/ADR-RES; test: Antiproliferative activity against human NCI/ADR-RES cells at 20 uM after 72 hrs by MTT assay in presence of N-acetylcysteine; assay type: functional; method in brief: as §5
[22] = Antiproliferative activity against human Caov3 cells at 20 uM after 72 hrs by MTT assay; assay type: functional; details: Caov-3, 72 h; method in brief: as §3
[23] = tested on: U2OS; test: Antiproliferative activity against human U2OS cells at 20 uM after 72 hrs by MTT assay; assay type: functional; method in brief: as §3
[24] = tested on: LNCaP; test: Up-regulation of p53 expression in human LNCAP cells at 3 uM after 24 hrs by Western blot analysis; assay type: functional, cell-based; method in brief: as §4
[25] = tested on: PC-3; test: Antiproliferative activity against human PC3 cells at 20 uM after 72 hrs by MTT assay; assay type: functional; details: PC-3, 72 h; method in brief: as §3
[26] = tested on: LNCaP; test: Antiproliferative activity against human LNCAP cells at 20 uM after 72 hrs by MTT assay; assay type: functional; method in brief: as §3
[27] = tested on: OVCAR-8; test: Antiproliferative activity against human OVCAR8 cells after 72 hrs by MTT assay; assay type: functional, cell-based; details: OVCAR-8, 72 h; method in brief: as §1
[28] = tested on: BXPC-3; test: Antiproliferative activity against human BxPC3 cells after 72 hrs by MTT assay; assay type: functional, cell-based; details: BXPC-3, 72 h; method in brief: as §1
[29] = tested on: NCI/ADR-RES; test: Cell cycle arrest in human NCI/ADR-RES cells assessed as accumulation at S phase at 10 uM after 24 hrs using propidium iodide staining by flow cytometry (reference value: 14%); assay type: functional
[30] = tested on: OVCAR-8; test: Antiproliferative activity against human OVCAR8 cells at 20 uM after 72 hrs by MTT assay in presence of N-acetylcysteine; assay type: functional, cell-based
[31] = tested on: PC-3; test: Antiproliferative activity against human PC3 cells after 72 hrs by MTT assay; assay type: functional, cell-based; details: PC-3, 72 h; method in brief: as §1
[32] = tested on: OVCAR-8; test: Antiproliferative activity against human OVCAR8 cells at 20 uM after 72 hrs by MTT assay; assay type: functional; details: OVCAR-8, 72 h; method in brief: as §3

Cc1ccc(S(=O)(=O)Oc2ccc(NCc3ccc(N)cc3)c3c2C(=O)c2ccccc2C3=O)cc1
IC50 [1]: 2.5 µM
IC50 [2]: 2.7 µM
IC50 [3]: 2.8 µM
inhibition [4]: Active
inhibition at 20 µM [5]: 87.2%
IC50 [6]: 0.4 µM
Activity [7]: Active
inhibition at 10 µM [8]: 55%
inhibition at 20 µM [9]: 75.1%
IC50 [10]: 0.8 µM
IC50 [11]: 0.5 µM
inhibition [11]: Dose-dependent effect
IC50 [12]: 5.4 µM
IC50 [13]: 3.8 µM
inhibition at 20 µM [14]: > 60%
Ratio IC50 [15]: > 25
inhibition at 10 µM [16]: 30%
inhibition at 20 µM [17]: 91.1%
inhibition at 20 µM [18]: 94%
inhibition at 20 µM [19]: 80.5%
inhibition [20]: Active
inhibition at 20 µM [21]: > 60%
inhibition at 20 µM [22]: 85.7%
inhibition at 20 µM [23]: 92.3%
Activity [24]: inactive
inhibition at 20 µM [25]: 75.8%
inhibition at 20 µM [26]: 88.9%
IC50 [27]: 3.5 µM
IC50 [28]: 1.8 µM
inhibition at 10 µM [29]: 25%
inhibition [30]: Active
IC50 [31]: 6.5 µM
inhibition at 20 µM [32]: 85.4%
